# According to ChEMBL document CHEMBL1125592, “Calcium channel blocking and positive inotropic activities of ethyl 5-cyano-1,4-dihydro-6-methyl-2-[(phenylsulfonyl)methyl]-4-aryl-3- pyridine-carboxylate and analogues. Synthesis and structure-activity relationships” (J Med Chem, 1991):
# Biological target: Voltage-gated L-type calcium channel (Rattus norvegicus, UniProt P22002+Q02485+P27732)
# Test: Affinity to bind dihydropyridine receptor (DHP receptor) by inhibiting the radioligand [3H]nitrendipine
# Type: protein assay
# Method in brief: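 [3H]nitrendipine displacement, rat brain cortical membranes. Each compound first screened at 1000 nM; if inhibition exceeded 40%, a four- to seven-point curve with unlabeled compound was run. IC50 generally mean of two experiments, each in triplicate. ">1000 nM" means under 40% inhibition of control binding at 1000 nM.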
row,Structure (SMILES),IC50 [nM]
1,CCO/C(O)=C1\C(CSc2ccccc2)=NC(C)=C(C#N)C1c1ccccn1 (centres undefined),> 1000
2,CCOC(=O)C1=C(C)NC(C[S+]([O-])c2ccccc2C)=C(C(=O)OCC)C1c1ccccc1C(F)(F)F (stereo in doubt; 10a),160
3,CCO/C(O)=C1\C(C[S+]([O-])c2ccc(NC(C)=O)cc2)=NC(C)=C(C#N)C1c1ccccc1C(F)(F)F (centres undefined),> 1000
4,CCO/C(O)=C1\C(CSc2ccccc2)=NC(C)=C(C#N)C1c1ccccc1 (centres undefined),> 1000
5,CCOC(=O)C1=C(C)NC(C[S+]([O-])c2ccccc2C)=C(C(=O)OCC)C1c1ccccc1C(F)(F)F (stereo in doubt; 10b),170
6,CC1=C(C#N)C(c2ccccc2C(F)(F)F)/C(=C(\O)OCCN2CCOCC2)C(C[S+]([O-])c2ccccc2)=N1 (centres undefined),> 1000
7,CCOC(=O)C1=C(C)N=C(C[S+]([O-])c2ccc(OC)cc2)/C(=C(/O)OCC)C1c1ccccc1C(F)(F)F (stereo in doubt; 8a),21
8,CCO/C(O)=C1\C(CSc2ccccc2Cl)=NC(C)=C(C#N)C1c1ccccc1C(F)(F)F (centres undefined),> 1000
9,CCCCc1ccc(S(=O)(=O)CC2=NC(C)=C(C#N)C(c3ccccc3C(F)(F)F)/C2=C(\O)OCC)c(C)c1 (centres undefined),> 1000
10,CCO/C(O)=C1\C(CSc2ccncc2)=NC(C)=C(C#N)C1c1cccc(Cl)c1Cl (centres undefined),1400
11,CCO/C(O)=C1\C(CSc2ccc(Cl)cc2)=NC(C)=C(C#N)C1c1ccccc1C(F)(F)F (centres undefined),100
12,C=CCO/C(O)=C1\C(CSc2ccccc2)=NC(C)=C(C#N)C1c1ccccc1C(F)(F)F (centres undefined),580
13,CCO/C(O)=C1\C(C[S+]([O-])c2ccc(Cl)cc2)=NC(C)=C(C#N)C1c1ccccc1C(F)(F)F (centres undefined),> 1000
14,CCO/C(O)=C1\C(CS(=O)(=O)c2ccncc2)=NC(C)=C(C#N)C1c1ccccc1Cl (centres undefined),713
15,CCOC(=O)C1=C(C)N=C(C[S+]([O-])c2ccccn2)/C(=C(/O)OCC)C1c1ccccc1C(F)(F)F (centres undefined),10
16,CC1=C(C#N)C(c2ccccc2C(F)(F)F)/C(=C(\O)OCC(O)CO)C(CS(=O)(=O)c2ccccc2)=N1 (centres undefined),> 1000
17,CCO/C(O)=C1\C(C[S+]([O-])c2ccccc2)=NC(C)=C(C#N)C1c1ccco1 (centres undefined),> 1000
18,CCO/C(O)=C1\C(C[S+]([O-])c2ccccc2)=NC(C)=C(C#N)C1C1CCCCC1 (centres undefined),> 1000
19,CCO/C(O)=C1\C(CS(=O)(=O)c2ccncc2)=NC(C)=C(C#N)C1c1ccccc1C (centres undefined),1410
20,CCO/C(O)=C1\C(CSc2ccccc2)=NC(C)=C(C#N)C1c1ccccc1C(F)(F)F (centres undefined),450

row,Structure (SMILES),IC50 [nM]
1,CCO/C(O)=C1\C(CS(=O)(=O)c2ccncc2)=NC(C)=C(C#N)C1c1cccc(Cl)c1Cl (centres undefined),434
2,CCO/C(O)=C1\C(CSc2ccncc2)=NC(C)=C(C#N)C1c1ccccn1 (centres undefined),> 1000
3,CCOC(=O)C1=C(C)N=C(C[S+]([O-])c2ccncc2)/C(=C(/O)OCC)C1c1ccccc1C(F)(F)F (centres undefined),37.4
4,CCOC(=O)C1=C(C)N=C(CSc2ccccc2)/C(=C(/O)OCC)C1c1ccccc1C(F)(F)F (centres undefined),1.6
5,CCO/C(O)=C1\C(C[S+]([O-])c2ccccc2)=NC(C)=C(C#N)C1c1ccccn1 (centres undefined),> 1000
6,CCO/C(O)=C1\C(CSc2ccncc2)=NC(C)=C(C#N)C1c1ccccc1C(F)(F)F (centres undefined),1000
7,CCO/C(O)=C1\C(CSc2ccc(OC)cc2)=NC(C)=C(C#N)C1c1ccccc1C(F)(F)F (centres undefined),71
8,CCOC(=O)C1=C(C[S+]([O-])c2ccccc2)N(C)C(C)=C(C#N)C1c1ccccc1C(F)(F)F (centres undefined),> 1000
9,CC1=C(C#N)C(c2ccccc2C(F)(F)F)/C(=C(\O)OCCC#N)C(CSc2ccccc2)=N1 (centres undefined),1000
10,CCO/C(O)=C1\C(CS(=O)(=O)c2ccccc2)=NC(C)=C(C#N)C1c1ccccc1Cl (centres undefined),720
11,CCO/C(O)=C1\C(CSc2ccccn2)=NC(C)=C(C#N)C1c1ccccc1C(F)(F)F (centres undefined),> 1000
12,CCOC(=O)C1=C(C)N=C(CSc2ccccc2C)/C(=C(/O)OCC)C1c1ccccc1C(F)(F)F (centres undefined),49
13,CCO/C(O)=C1\C(C[S+]([O-])c2ccc(Cl)c(Cl)c2)=NC(C)=C(C#N)C1c1ccccc1C(F)(F)F (centres undefined),681
14,CCO/C(O)=C1\C(CSc2ccccc2Cl)=NC(C)=C(C(=O)OC)C1c1ccccc1C(F)(F)F (centres undefined),36
15,CCOC(=O)C1=C(C)N=C(C[S+]([O-])c2ccccc2)/C(=C(/O)OCC)C1c1cccnc1 (centres undefined),> 1000
16,CCO/C(O)=C1\C(CSc2ccncc2)=NC(C)=C(C#N)C1c1ccccc1Cl (centres undefined),366
17,CCCCc1ccc(SCC2=NC(C)=C(C#N)C(c3ccccc3C(F)(F)F)/C2=C(\O)OCC)c(C)c1 (centres undefined),> 1000
18,CCO/C(O)=C1\C(CSc2ccc(Cl)c(Cl)c2)=NC(C)=C(C#N)C1c1ccccc1C(F)(F)F (centres undefined),69
19,CCO/C(O)=C1\C(CS(=O)(=O)c2ccccc2)=NC(C)=C(C#N)C1c1cccc[n+]1[O-] (centres undefined),> 1000
20,CCOC(=O)C1=C(C)N=C(C[S+]([O-])c2ccccc2)/C(=C(/O)OCC)C1c1ccccc1C(F)(F)F (centres undefined),27

row,Structure (SMILES),IC50 [nM]
1,CCO/C(O)=C1\C(CS(=O)(=O)c2ccccc2)=NC(C)=C(C#N)C1c1ccco1 (centres undefined),254
2,CCO/C(O)=C1\C(C[S+]([O-])c2ccccc2)=NC(C)=C(C#N)C1c1ccccc1 (centres undefined),> 1000
3,CCO/C(O)=C1\C(CSc2ccccc2)=NC(C)=C(C#N)C1c1ccco1 (centres undefined),1354
4,CC1=C(C#N)C(c2ccccc2C(F)(F)F)/C(=C(\O)OCCO)C(C[S+]([O-])c2ccccc2)=N1 (centres undefined),1000
5,CCOC(=O)C1=C(CSc2ccccc2)N(CCN(CC)CC)C(C)=C(C#N)C1c1ccccc1C(F)(F)F (centres undefined),1000
6,CCO/C(O)=C1\C(C[S+]([O-])c2ccccc2)=NC(C)=C(C#N)C1c1ccccc1OC(F)F (centres undefined),> 1000
7,CC1=C(C#N)C(c2ccccc2C(F)(F)F)C(C(=O)O)=C(CSc2ccccc2)N1 (centres undefined),> 1000
8,CCO/C(O)=C1\C(CSc2ccccc2)=NC(C)=C(C#N)C1c1cccc([N+](=O)[O-])c1 (centres undefined),870
9,CO/C(O)=C1\C(CSc2ccccc2)=NC(C)=C(C#N)C1c1ccccc1C(F)(F)F (centres undefined),1000
10,CCOC(=O)C1=C(C)N=C(CSc2ccccn2)/C(=C(/O)OCC)C1c1ccccc1C(F)(F)F (centres undefined),51
11,CCO/C(O)=C1\C(C[S+]([O-])c2ccccn2)=NC(C)=C(C#N)C1c1ccccc1C(F)(F)F (centres undefined),1900
12,CC1=C(C#N)C(c2ccccc2C(F)(F)F)C(C(=O)O)=C(C[S+]([O-])c2ccccc2)N1 (centres undefined),> 1000
13,CCO/C(O)=C1\C(CSc2ccccc2C)=NC(C)=C(C#N)C1c1ccccc1C(F)(F)F (centres undefined),> 1000
14,CCOC(=O)C1=C(C)N=C(CSc2ccncc2)/C(=C(/O)OCC)C1c1ccccc1C(F)(F)F (centres undefined),32.5
15,CCO/C(O)=C1\C(CS(=O)(=O)c2ccccc2)=NC(C)=C(C#N)C1c1ccccn1 (centres undefined),> 1000
16,CCO/C(O)=C1\C(CS(=O)(=O)c2ccccc2)=NC(C)=C(C#N)C1c1cccnc1 (centres undefined),> 1000
17,CCO/C(O)=C1\C(CSc2ccccc2F)=NC(C)=C(C#N)C1c1ccccc1C(F)(F)F (centres undefined),267
18,CCOC(=O)C1=C(C)N=C(C[S+]([O-])c2ccc(OC)cc2)/C(=C(/O)OCC)C1c1ccccc1C(F)(F)F (stereo in doubt; 8b),18
19,CCOC(=O)C1=C(C)N=C(CSc2ccccc2)/C(=C(/O)OCC)C1c1cccnc1 (centres undefined),523
